Measurements from ChEMBL document CHEMBL2069246, “Oxadiazoles in medicinal chemistry” (J Med Chem, 2012).
Values after ≈ are worked out from the molar mass of the structure shown.

How the values were obtained:
[1] = Lipophilicity, log D of the compound at pH 7.4; format: physicochemical; settings: buffer
[2] = Aqueous solubility of the compound in HBSS buffer at pH 7.4; format: physicochemical
[3] = molecular target: Voltage-gated inwardly rectifying potassium channel KCNH2 (Homo sapiens, UniProt Q12809); assay: Inhibition of human ERG channel expressed in CHO cells by patch clamp assay
[4] = Dissociation constant, pKa of the compound; format: physicochemical
Cytochrome P450 2D6 [5] = molecular target: T1, Cytochrome P450 2D6 (Homo sapiens, UniProt P10635); assay: Inhibition of human recombinant CYP2D6 coexpressed in Escherichia coli; format: ADME
Method in brief: (§1)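 Human recombinant cytochrome P450s at 37 °C. Read-out is inhibition of metabolic degradation of each isoform's substrate. Percent inhibition is measured at five test concentrations and converted to IC50.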

Cytochrome P450 2C8 [6] = molecular target: T2, Cytochrome P450 2C8 (Homo sapiens, UniProt P10632); assay: Inhibition of human recombinant CYP2C8 coexpressed in Escherichia coli; format: ADME; method in brief: as §1
T2 sequence (P10632 whole entry): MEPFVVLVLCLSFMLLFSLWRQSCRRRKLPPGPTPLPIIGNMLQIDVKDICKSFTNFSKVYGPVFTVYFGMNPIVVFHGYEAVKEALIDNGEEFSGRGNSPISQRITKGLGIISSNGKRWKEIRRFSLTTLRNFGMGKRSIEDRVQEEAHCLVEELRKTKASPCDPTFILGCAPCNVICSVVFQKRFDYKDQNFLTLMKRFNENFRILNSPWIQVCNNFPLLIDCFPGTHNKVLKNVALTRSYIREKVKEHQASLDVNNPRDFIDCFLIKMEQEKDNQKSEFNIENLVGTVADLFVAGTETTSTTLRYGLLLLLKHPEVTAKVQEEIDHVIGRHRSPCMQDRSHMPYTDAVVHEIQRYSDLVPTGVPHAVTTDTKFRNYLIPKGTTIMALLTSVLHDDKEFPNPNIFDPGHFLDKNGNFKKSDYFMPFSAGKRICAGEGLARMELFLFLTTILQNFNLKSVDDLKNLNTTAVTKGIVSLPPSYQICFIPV

Cytochrome P450 2C9 [7] = molecular target: T3, Cytochrome P450 2C9 (Homo sapiens, UniProt P11712); assay: Inhibition of human recombinant CYP2C9 coexpressed in Escherichia coli; format: ADME; method in brief: as §1
Cytochrome P450 1A2 [8] = molecular target: T4, Cytochrome P450 1A2 (Homo sapiens, UniProt P05177); assay: Activity of human recombinant CYP1A2 assessed as enzyme contribution towards compound metabolism at 37 degC; format: ADME
T4 sequence (P05177 whole entry): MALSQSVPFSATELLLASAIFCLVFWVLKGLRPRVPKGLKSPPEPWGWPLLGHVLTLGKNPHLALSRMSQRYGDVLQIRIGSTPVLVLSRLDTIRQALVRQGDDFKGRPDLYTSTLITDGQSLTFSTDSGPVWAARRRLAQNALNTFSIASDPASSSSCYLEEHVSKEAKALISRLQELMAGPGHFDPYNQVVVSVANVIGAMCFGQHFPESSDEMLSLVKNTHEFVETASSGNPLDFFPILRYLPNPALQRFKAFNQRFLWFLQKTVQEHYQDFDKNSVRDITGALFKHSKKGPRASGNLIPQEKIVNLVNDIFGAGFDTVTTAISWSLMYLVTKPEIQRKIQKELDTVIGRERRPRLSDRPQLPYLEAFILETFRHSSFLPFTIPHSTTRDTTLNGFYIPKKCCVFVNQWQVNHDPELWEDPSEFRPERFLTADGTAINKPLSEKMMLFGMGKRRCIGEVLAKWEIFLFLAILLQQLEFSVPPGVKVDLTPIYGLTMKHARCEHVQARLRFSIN
Method in brief: (§2)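 CYP reaction phenotyping with human recombinant P450 isoforms at 37 °C. Each isoform's share of compound metabolism is given as percent contribution relative to the other isoforms in the test.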

Cytochrome P450 3A4 [9] = molecular target: T5, Cytochrome P450 3A4 (Homo sapiens, UniProt P08684); assay: Activity of human recombinant CYP3A4 assessed as enzyme contribution towards compound metabolism at 37 degC; format: ADME; parameters: concentration or dose not given beside the values; method in brief: as §2
Cytochrome P450 2C9 [10] = molecular target: T3, Cytochrome P450 2C9; assay: Activity of human recombinant CYP2C9 assessed as enzyme contribution towards compound metabolism at 37 degC; format: ADME; method in brief: as §2
Cytochrome P450 1A2 [11] = molecular target: T4, Cytochrome P450 1A2; assay: Inhibition of human recombinant CYP1A2 coexpressed in Escherichia coli using phenacetin as probe; format: ADME; method in brief: as §1
Cytochrome P450 2C19 [12] = molecular target: T6, Cytochrome P450 2C19 (Homo sapiens, UniProt P33261); assay: Inhibition of human recombinant CYP2C19 coexpressed in Escherichia coli; format: ADME; method in brief: as §1
Cytochrome P450 2C8 [13] = molecular target: T2, Cytochrome P450 2C8; assay: Activity of human recombinant CYP2C8 assessed as enzyme contribution towards compound metabolism at 37 degC; format: ADME; method in brief: as §2
Cytochrome P450 2D6 [14] = molecular target: T1, Cytochrome P450 2D6; assay: Activity of human recombinant CYP2D6 assessed as enzyme contribution towards compound metabolism at 37 degC; format: ADME; method in brief: as §2
Cytochrome P450 2C19 [15] = molecular target: T6, Cytochrome P450 2C19; assay: Activity of human recombinant CYP2C19 assessed as enzyme contribution towards compound metabolism at 37 degC; format: ADME; method in brief: as §2
Cytochrome P450 3A4 [16] = molecular target: T5, Cytochrome P450 3A4; assay: Inhibition of human recombinant CYP3A4 coexpressed in Escherichia coli; format: ADME; method in brief: as §1
[17] = Intrinsic clearance in human liver microsomes at 1 mg/ml; format: ADME, Microsome; settings: read-out: CLH
Method in brief: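 Compound incubated 45 min at 37 °C with human liver microsomes at 1 mg/mL. CLint is taken from the rate of parent disappearance.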

Voltage-gated inwardly rectifying potassium channel KCNH2, sequence (Q12809 whole entry): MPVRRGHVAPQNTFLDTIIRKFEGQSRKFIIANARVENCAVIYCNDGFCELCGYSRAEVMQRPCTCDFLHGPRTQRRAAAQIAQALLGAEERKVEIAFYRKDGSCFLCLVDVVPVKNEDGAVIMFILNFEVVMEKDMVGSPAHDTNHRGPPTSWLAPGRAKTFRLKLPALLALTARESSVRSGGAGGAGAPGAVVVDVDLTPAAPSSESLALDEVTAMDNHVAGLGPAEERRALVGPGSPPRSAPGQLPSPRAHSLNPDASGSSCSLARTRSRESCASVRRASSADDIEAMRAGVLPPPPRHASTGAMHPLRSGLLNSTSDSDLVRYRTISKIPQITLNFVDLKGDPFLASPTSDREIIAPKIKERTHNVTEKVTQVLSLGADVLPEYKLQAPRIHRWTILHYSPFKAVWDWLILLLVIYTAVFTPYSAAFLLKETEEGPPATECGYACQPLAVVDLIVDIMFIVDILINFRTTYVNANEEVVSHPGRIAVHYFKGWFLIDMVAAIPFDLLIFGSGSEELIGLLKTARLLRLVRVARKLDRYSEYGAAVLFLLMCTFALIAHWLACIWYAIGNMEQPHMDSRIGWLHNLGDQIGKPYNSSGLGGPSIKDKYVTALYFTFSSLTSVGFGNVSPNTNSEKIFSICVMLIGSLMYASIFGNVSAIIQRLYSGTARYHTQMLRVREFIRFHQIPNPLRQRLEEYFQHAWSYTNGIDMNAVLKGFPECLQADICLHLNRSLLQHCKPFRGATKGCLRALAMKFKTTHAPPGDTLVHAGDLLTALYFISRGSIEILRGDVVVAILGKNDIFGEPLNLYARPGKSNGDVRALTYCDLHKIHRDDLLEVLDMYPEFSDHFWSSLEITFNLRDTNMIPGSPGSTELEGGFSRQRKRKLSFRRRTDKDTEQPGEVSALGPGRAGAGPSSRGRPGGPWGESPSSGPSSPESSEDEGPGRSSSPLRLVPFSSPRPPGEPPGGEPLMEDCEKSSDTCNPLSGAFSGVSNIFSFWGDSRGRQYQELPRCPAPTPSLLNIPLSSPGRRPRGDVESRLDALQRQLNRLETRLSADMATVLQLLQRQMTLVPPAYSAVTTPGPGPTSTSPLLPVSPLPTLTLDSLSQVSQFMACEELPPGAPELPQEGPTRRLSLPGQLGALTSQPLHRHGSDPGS
T3 sequence (P11712 whole entry): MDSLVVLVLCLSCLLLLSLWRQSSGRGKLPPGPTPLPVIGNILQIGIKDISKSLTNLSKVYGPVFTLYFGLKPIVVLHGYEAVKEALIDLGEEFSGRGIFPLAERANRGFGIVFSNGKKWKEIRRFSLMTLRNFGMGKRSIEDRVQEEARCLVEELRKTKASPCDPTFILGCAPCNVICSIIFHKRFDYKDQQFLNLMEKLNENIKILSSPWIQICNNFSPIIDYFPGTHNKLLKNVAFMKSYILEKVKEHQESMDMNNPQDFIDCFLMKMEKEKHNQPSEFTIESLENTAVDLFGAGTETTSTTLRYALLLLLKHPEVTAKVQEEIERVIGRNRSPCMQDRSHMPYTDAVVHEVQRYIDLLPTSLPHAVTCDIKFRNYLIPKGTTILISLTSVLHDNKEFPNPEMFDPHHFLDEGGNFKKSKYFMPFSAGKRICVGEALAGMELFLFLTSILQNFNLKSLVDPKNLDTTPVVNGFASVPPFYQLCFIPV
T1 sequence (P10635 whole entry, canonical isoform): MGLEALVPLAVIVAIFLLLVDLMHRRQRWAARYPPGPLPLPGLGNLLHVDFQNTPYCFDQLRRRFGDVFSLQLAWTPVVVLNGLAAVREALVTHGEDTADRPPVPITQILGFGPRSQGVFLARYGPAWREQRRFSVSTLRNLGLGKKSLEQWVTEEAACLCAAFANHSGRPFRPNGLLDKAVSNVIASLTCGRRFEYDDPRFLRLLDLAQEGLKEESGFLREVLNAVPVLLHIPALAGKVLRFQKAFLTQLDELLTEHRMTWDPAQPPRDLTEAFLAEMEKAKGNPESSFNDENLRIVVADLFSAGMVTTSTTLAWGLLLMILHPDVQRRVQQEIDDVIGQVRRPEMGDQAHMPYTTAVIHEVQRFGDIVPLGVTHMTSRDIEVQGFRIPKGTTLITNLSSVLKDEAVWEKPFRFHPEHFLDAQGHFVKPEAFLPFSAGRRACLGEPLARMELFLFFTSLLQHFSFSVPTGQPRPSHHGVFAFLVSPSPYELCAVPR
T5 sequence (P08684 whole entry): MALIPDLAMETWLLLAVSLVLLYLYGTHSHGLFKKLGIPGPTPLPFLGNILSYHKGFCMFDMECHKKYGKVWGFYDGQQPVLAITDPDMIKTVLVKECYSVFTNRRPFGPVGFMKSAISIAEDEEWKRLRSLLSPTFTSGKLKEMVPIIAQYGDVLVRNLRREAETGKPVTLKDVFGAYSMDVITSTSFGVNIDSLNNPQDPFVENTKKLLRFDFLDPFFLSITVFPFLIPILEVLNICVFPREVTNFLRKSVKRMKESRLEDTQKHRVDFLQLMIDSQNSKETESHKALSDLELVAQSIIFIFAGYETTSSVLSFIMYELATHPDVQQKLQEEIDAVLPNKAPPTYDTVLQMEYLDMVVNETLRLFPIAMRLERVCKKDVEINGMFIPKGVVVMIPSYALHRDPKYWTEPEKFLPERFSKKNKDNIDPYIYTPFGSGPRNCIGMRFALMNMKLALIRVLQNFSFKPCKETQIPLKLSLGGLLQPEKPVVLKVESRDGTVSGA
T6 sequence (P33261 whole entry): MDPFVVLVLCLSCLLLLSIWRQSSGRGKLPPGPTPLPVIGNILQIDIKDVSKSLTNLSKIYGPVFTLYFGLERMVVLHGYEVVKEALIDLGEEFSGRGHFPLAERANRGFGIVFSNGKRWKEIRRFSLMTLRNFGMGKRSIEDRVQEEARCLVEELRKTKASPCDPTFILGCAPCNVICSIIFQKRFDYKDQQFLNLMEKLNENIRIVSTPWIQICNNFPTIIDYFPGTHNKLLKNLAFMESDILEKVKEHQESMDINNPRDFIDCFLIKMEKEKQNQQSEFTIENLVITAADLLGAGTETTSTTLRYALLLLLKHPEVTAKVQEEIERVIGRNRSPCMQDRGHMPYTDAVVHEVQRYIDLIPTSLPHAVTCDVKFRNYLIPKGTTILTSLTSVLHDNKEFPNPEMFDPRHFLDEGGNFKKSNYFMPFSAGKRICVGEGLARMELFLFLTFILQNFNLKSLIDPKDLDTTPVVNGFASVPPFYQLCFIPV

| Structure (SMILES) | logD [1] | solubility [2] [µM] | IC50 [3] [µM] | pKa [4] | other results |
| --- | --- | --- | --- | --- | --- |
| CCCc1cc(=O)[nH]c(SCc2nnc(-c3ccccc3)o2)n1 | 2.2 | 81 (≈ 26.6 µg/mL) |  |  |  |
| c1ccc(-c2nnc(-c3ccccc3)o2)cc1 | 4 | 26 (≈ 5.78 µg/mL) |  |  |  |
| CCOC(=O)N1CCN(Cc2noc(-c3cc(Cl)ccc3F)n2)CC1 | 4.3 |  | 31 | 4 |  |
| C[C@@H](Oc1nnc(-c2ccncc2)n1C)c1nnc(-c2cccc(Cl)c2)o1 | 2.3 |  | 21.5 | 3.7 |  |
| c1ccc(-c2noc(-c3ccccc3)n2)cc1 | 5.9 | 7 (≈ 1.56 µg/mL) |  |  |  |
| CCCc1cc(O)nc(SCc2nc(-c3ccccc3)no2)n1 | 3.1 | 5 (≈ 1.64 µg/mL) |  |  |  |
| C[C@@H](Oc1nnc(-c2ccncc2)n1C)c1noc(-c2cccc(Cl)c2)n1 | 3 |  | 11.6 | 3.4 |  |
| c1ccc(-c2noc(CN3CCN(Cc4nc5ccccc5s4)CC3)n2)cc1 | 5.3 |  | 13 | 4.4 |  |
| c1ccc(CN2CCN(Cc3nnc(-c4ccccc4)o3)CC2)cc1 | 3.6 |  | 27.3 | 6.7 | IC50 (Cytochrome P450 2D6 [5]): > 20 µM; IC50 (Cytochrome P450 2C8 [6]): > 20 µM; IC50 (Cytochrome P450 2C9 [7]): > 20 µM; Activity (Cytochrome P450 1A2 [8]): 0%; Activity (Cytochrome P450 3A4 [9]): 92%; CYP isoform contribution to compound metabolism (Cytochrome P450 2C9 [10]): 1.2%; IC50 (Cytochrome P450 1A2 [11]): > 20 µM; IC50 (Cytochrome P450 2C19 [12]): > 20 µM; Activity (Cytochrome P450 2C8 [13]): 1.5%; Activity (Cytochrome P450 2D6 [14]): 1.7%; Activity (Cytochrome P450 2C19 [15]): 3.2%; IC50 (Cytochrome P450 3A4 [16]): > 20 µM; microsomal CLint [17]: 4 µL/min/mg |
